Screening results deposited in PubChem by several laboratories.
HSV replic up: increases HSV replication in cells. HSV replication augmentation in cells, fold increase. maximum fold increase. 220,000 compounds, 0.005% hits; in the data active = maximum fold increase above about 1.5; tested in PC3 cells
TNF necrop inh: blocks TNF-alpha induced death of Jurkat FADD-/- cells; Jurkat FADD-/- TNF necroptosis rescue, ATP luminescence, 24 h; 0 = TNF only, 100 = no-TNF cells; activation (protection from cell death), % at 10 µM; 220,000 compounds, 0.068% hits; AID 463075;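 active = activation, meaning protection from cell death, of at least 50% relative to plate controls; inactive = activation below 50%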;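 also: necroptosis triggered by 40 ng/mL TNF-alpha added together with compound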
zVAD death inh: L929 zVAD cell death inhibition | 220,000 compounds, 0.38% hits | L929 zVAD necroptosis rescue, ATP luminescence, 24 h; with zVAD 60 µM | viability rescue, % at 10 µM;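 active = activation, scaled between plate controls, above about 75%, limit read from the data; inactive = activation under that limit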;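 also: 0% = zVAD with DMSO and 100% = DMSO alone without zVAD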
MDM2 E3 inh: blocks human Mdm2 ubiquitin ligase activity | Q00987 | cell-based MDM2 ubiquitination luciferase reporter, 2 h; 0 = plate control, 100 = twice control, blank-subtracted | signal enhancement, % at 5 µM | 210,000 compounds, 0.11% hits | AID 1230;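 active = signal enhancement of 30% or more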;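 also: luminescence tracks abundance of the self-degrading MDM2-luciferase fusion protein; higher signal means inhibition of MDM2 E3 ligase activity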
Target sequence (Q00987 whole entry, looked up, the tested form may be a part): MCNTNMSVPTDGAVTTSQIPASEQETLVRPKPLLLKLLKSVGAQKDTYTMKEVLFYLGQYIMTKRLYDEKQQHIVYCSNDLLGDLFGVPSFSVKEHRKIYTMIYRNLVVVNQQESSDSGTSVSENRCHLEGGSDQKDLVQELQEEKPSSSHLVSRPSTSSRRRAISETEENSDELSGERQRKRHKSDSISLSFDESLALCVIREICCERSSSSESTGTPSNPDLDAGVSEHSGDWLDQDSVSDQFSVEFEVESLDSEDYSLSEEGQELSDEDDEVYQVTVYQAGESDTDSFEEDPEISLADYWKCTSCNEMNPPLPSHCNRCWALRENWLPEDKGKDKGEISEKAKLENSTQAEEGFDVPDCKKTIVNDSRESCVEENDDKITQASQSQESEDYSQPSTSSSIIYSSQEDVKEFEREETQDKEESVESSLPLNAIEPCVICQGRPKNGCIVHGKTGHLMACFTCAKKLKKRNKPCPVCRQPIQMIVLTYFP
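test system = mammalian cells stably expressing self-ubiquitinating, self-degrading MDM2 E3–luciferase fusion | quantity = 2000 cells/well | incubation = cell settling 4 h, compound treatment 2 h, both 37 °C | signal = luminescence with SteadyLite reagent, 15 min at room temperature | evaluation = % enhancement relative to plate controls after blank subtraction | benchmarks = plate controls and plate blanks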
E-sel TNF inh: TNF alpha driven E-selectin expression inhibition | inhibition, % at 2 µM | AID 1246 | HUVEC TNFa-induced E-selectin immunofluorescence, high content | 120,000 compounds, 0.71% hits;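 active = inhibition above the batch mean plus 3 SD, and confirmed as a hit on visual image review, cut at about 43% in these data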;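 also: 0% = TNF-stimulated DMSO wells and 100% = unstimulated control wells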
* marks the source's active call; other numbers are inactive results. Shown are actives, neighbours in structure and some others; about 0.89% of the full set was active somewhere.

How did CN(C)c1oc(-c2ccccc2Cl)nc1C#N do in these assays?
TNF necrop inh: -0.1; zVAD death inh: -0.3; MDM2 E3 inh: 32.4*; E-sel TNF inh: -2.1

What do the screens show for `CCN(CC(=O)Nc1ccc2c(c1)OCO2)Cc1nc2ccccc2c(=O)[nH]1`?
HSV replic up: inactive; TNF necrop inh: 0.2; zVAD death inh: 2.6; MDM2 E3 inh: 6.6; E-sel TNF inh: -18.1

How did COc1ccc(NC(=O)Cn2cnc3c(cnn3C(C)(C)C)c2=O)cc1OC do in these assays?
HSV replic up: inactive; TNF necrop inh: 1.8; zVAD death inh: 3.2; MDM2 E3 inh: -1.8; E-sel TNF inh: 5.6

Results for Cc1ccc(-c2nsc(SCC(=O)NCc3ccc4c(c3)OCO4)n2)cc1 ?
HSV replic up: inactive; TNF necrop inh: -1.8; zVAD death inh: 0.1; MDM2 E3 inh: -2.1; E-sel TNF inh: 56.6

How did CCN(CC(=O)Nc1ccc(N2CCOCC2)cc1)Cc1nc2ccccc2c(=O)[nH]1 do in these assays?
HSV replic up: inactive; TNF necrop inh: -0.7; zVAD death inh: 0.6; MDM2 E3 inh: 38.8*; E-sel TNF inh: 19.8

Results for Cc1ccc(Nc2nnc(SCC3CCCCO3)s2)cc1 (configuration not stated) ?
HSV replic up: inactive; TNF necrop inh: 1.4; zVAD death inh: 1.1; MDM2 E3 inh: 848.3*; E-sel TNF inh: 5.2

How did CCn1cc(Br)c(C(=O)Nc2nccs2)n1 do in these assays?
HSV replic up: inactive; TNF necrop inh: 0.3; zVAD death inh: 6.6; MDM2 E3 inh: -2.5

How did COc1cc(/C=C2\COC/C(=C\c3cc(OC)c(OC)c(OC)c3)C2=O)cc(OC)c1OC do in these assays?
HSV replic up: inactive; TNF necrop inh: 8.6; zVAD death inh: 13.7; MDM2 E3 inh: 69.2*

Results for CC(C)CCNC(=O)CN(C(=O)CCC(=O)Nc1ccccn1)c1ccc(F)c(Cl)c1 ?
HSV replic up: inactive; TNF necrop inh: -1.4; zVAD death inh: 0.2; MDM2 E3 inh: -12.7

How did COc1ccc(OCC2CNC(=O)O2)cc1 (configuration not stated) do in these assays?
HSV replic up: inactive; TNF necrop inh: 1.4; MDM2 E3 inh: -16.4; E-sel TNF inh: 96.0*

What do the screens show for `O=C(Nc1ccc(F)cc1)N1CCOCC1`?
HSV replic up: inactive; TNF necrop inh: 0.6; zVAD death inh: 1.6; MDM2 E3 inh: -5.8; E-sel TNF inh: 76.7*

What do the screens show for `O=C1NC(Cc2c[nH]c3ccccc23)C(=O)N1CCOc1ccc(F)cc1` (configuration not stated)?
HSV replic up: inactive; TNF necrop inh: 64.7*; zVAD death inh: 7.5; MDM2 E3 inh: -9.9; E-sel TNF inh: -18.9

How did Cc1ccc(C2(O)CN(c3ccccc3C)C3=[N+]2CCS3)cc1 (configuration not stated) do in these assays?
HSV replic up: inactive; TNF necrop inh: -2.0; zVAD death inh: -0.5; MDM2 E3 inh: -17.4; E-sel TNF inh: 63.7*

Results for Cc1cc(-n2nc(C)cc2C)nc(NS(=O)(=O)c2ccccc2)n1 ?
HSV replic up: inactive; TNF necrop inh: 2.1; zVAD death inh: 5.1; MDM2 E3 inh: -15.4; E-sel TNF inh: 58.5*

Results for N#Cc1nc(Cc2ccccc2)oc1NCCN1CCOCC1 ?
HSV replic up: inactive; TNF necrop inh: -0.4; zVAD death inh: -0.6; MDM2 E3 inh: 32.0*

What do the screens show for `CC(C)(C)NC(=O)NC(=O)CSc1ncn[nH]1`?
HSV replic up: inactive; TNF necrop inh: 0.8; zVAD death inh: 1.1; MDM2 E3 inh: 15.8; E-sel TNF inh: 99.8*

What do the screens show for `CCN(CC)CCCNC(=O)c1sc2ncn(CC(=O)Nc3ccc(C)c(Cl)c3)c(=O)c2c1C`?
HSV replic up: inactive; TNF necrop inh: 1.5; zVAD death inh: 61.1; MDM2 E3 inh: 6.0; E-sel TNF inh: 0.6

How did Cc1cccc(NC(=S)Nc2ccccn2)c1C do in these assays?
HSV replic up: inactive; TNF necrop inh: 2.6; zVAD death inh: 0.5; MDM2 E3 inh: 6.7; E-sel TNF inh: 62.1*

Results for O=C1c2ccccc2C(Nc2ccc(S(=O)(=O)N3CCCCCC3)cc2)N1Cc1ccco1 (configuration not stated) ?
HSV replic up: inactive; TNF necrop inh: 4.9; zVAD death inh: 8.2; MDM2 E3 inh: -9.3; E-sel TNF inh: 65.7*

Results for CC(C)OC(=O)n1c(=S)oc2ccccc21 ?
HSV replic up: inactive; TNF necrop inh: -4.8; zVAD death inh: 3.1; MDM2 E3 inh: -0.6; E-sel TNF inh: 28.1

Results for O=C1NC(=Nc2ccccc2)SC1Cc1cccc(Cl)c1Cl (configuration not stated) ?
HSV replic up: inactive; TNF necrop inh: 79.1*; zVAD death inh: 0.8; MDM2 E3 inh: -5.8

What do the screens show for `CCOC(=O)c1ccc(-n2ccnc2)c(NC(=O)c2ccc(Cl)cc2)c1`?
HSV replic up: inactive; TNF necrop inh: 1.3; zVAD death inh: 0.6; MDM2 E3 inh: 1.2; E-sel TNF inh: 62.2*

How did Cc1ccc2[nH]c3c(c2c1)CCC3=O do in these assays?
HSV replic up: inactive; TNF necrop inh: -2.6; zVAD death inh: 0.2; MDM2 E3 inh: -7.6; E-sel TNF inh: 3.0

Results for CCOC(=O)C1(CCc2ccccc2)CCN(C(=O)C2CCOCC2)CC1 ?
HSV replic up: inactive; TNF necrop inh: 0.2; zVAD death inh: -0.5; MDM2 E3 inh: -7.6

How did c1ccc(-n2c(-c3ccncc3)nnc2N2CCOCC2)cc1 do in these assays?
HSV replic up: inactive; TNF necrop inh: -0.6; zVAD death inh: 0.8; MDM2 E3 inh: -10.3; E-sel TNF inh: 60.2*

What do the screens show for `CCOc1ccc(N/C=C/C(=O)c2ccc(OC)cc2)c([N+](=O)[O-])c1`?
HSV replic up: inactive; TNF necrop inh: -1.4; zVAD death inh: 0.1; MDM2 E3 inh: -29.1; E-sel TNF inh: 22.7

How did COC(=O)c1c(NC(=O)Nc2ccc(Cl)cc2)sc(C)c1C do in these assays?
TNF necrop inh: 0.8; zVAD death inh: 0.1; MDM2 E3 inh: -11.4

How did Cc1cccc(NC(=O)Nc2ccccn2)c1C do in these assays?
HSV replic up: inactive; TNF necrop inh: 1.1; zVAD death inh: 3.3; MDM2 E3 inh: -12.6

How did CCOC(=O)c1ccc(NC(=O)COc2ccccc2CNC2CCCC2)cc1 do in these assays?
HSV replic up: inactive; TNF necrop inh: 5.7; zVAD death inh: 43.6; MDM2 E3 inh: -5.4

How did COc1ccc([N+](=O)[O-])cc1NC(=O)C(C)OC(=O)c1ccccn1 (configuration not stated) do in these assays?
HSV replic up: inactive; TNF necrop inh: 0.7; zVAD death inh: 2.2; MDM2 E3 inh: -12.2

Results for CCn1cc(C(=O)O)c(=O)c2cc(F)c(N3CCN(C(=S)NC(=O)c4ccc(Br)cc4)CC3)cc21 ?
HSV replic up: inactive; TNF necrop inh: 0.8; zVAD death inh: 1.2; MDM2 E3 inh: -11.8; E-sel TNF inh: 74.3*

What do the screens show for `COC(=O)c1cc(-c2ccc(S(=O)(=O)N3CCCCC3)cc2)c(C(F)(F)F)s1`?
HSV replic up: inactive; TNF necrop inh: 2.8; zVAD death inh: -0.1; MDM2 E3 inh: 0.1
